This is an account of results in ChEMBL document CHEMBL2176886, “Anti-AIDS agents 90. novel C-28 modified bevirimat analogues as potent HIV maturation inhibitors” (J Med Chem, 2012).

SMILES strings stand for the structures. Active and inactive are the calls of the source. The rule behind the calls is not given here.

For series [1], the system named is Human immunodeficiency virus 1. Nature of the series: Antiviral activity against HIV1 NL4-3 infected in human MT4 cells assessed as p24 antigen level after 4 days by ELISA. The class given is functional, organism-based. Conditions: Human immunodeficiency virus 1, NL4-3, MT4, 96 h. Summed up:
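MT-4 cells infected with HIV-1 NL4-3 variants at MOI 0.01; supernatants harvested day 4 post-infection for p24 antigen capture ELISA. IC50 is the concentration inhibiting replication by 50%; values are averages of at least three separate experiments.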
On the technique in general: In an ELISA, binding on a coated surface is turned into a signal by an enzyme label.

The subject of series [2] is Human immunodeficiency virus 1. Nature of the series: Antiviral activity against HIV1 infected in human TZM-bl cells assessed as reduction of viral entry after 48 hrs by luciferase reporter gene assay. The class given is functional, organism-based. Summed up: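 Single-round infection of TZM-bl cells (HeLa clone expressing CD4/CCR5 with HIV-1 LTR-driven firefly luciferase) with HIV-1 at 200 TCID50 mixed with test samples. After 48 h, medium was replaced with Bright-Glo reagent and luminescence read. IC50 is the concentration giving 50% RLU reduction versus virus-control wells after background subtraction.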
On the technique in general: In a reporter assay the amount or activity of a reporter protein is the signal.

In series [3] the test system is Human immunodeficiency virus 1. Kind of series: Ratio of bevirimat IC50 to compound IC50 for HIV1 NL4-3 infected in human MT4 cells. Type of series: functional. In outline: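 MT-4 cells were infected with HIV-1 NL4-3 at MOI 0.01. Day-4 supernatant p24 was measured by ELISA. IC50 is the concentration giving 50% inhibition of replication, from averages of at least three separate experiments. The ratio divides the bevirimat IC50 by the compound IC50, both from this assay.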

Another series has as its system MT4. Kind of series: Cytotoxicity against human MT4 cells after 2 days. The note with it: mt4, 48 h. The class given is cell-based.
The nature of series [4]: Therapeutic index, ratio of CC50 for human MT4 cells to IC50 for HIV-1 NL4-3. Type of series: cell-based. Conditions: read-out: Ratio CC50/IC50. Summed up:
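TI calculated as CC50 (mock-infected MT-4 growth, 2 days) divided by IC50 (HIV-1 NL4-3 replication in MT-4 cells, p24 ELISA at day 4).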

The test system of series [5] is Human immunodeficiency virus 1. Nature of the series: Antiviral activity against HIV1 infected in human TZM-bl cells assessed as reduction of viral […] after 48 hrs by luciferase reporter gene assay. The class given is functional, organism-based. In outline:
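Single-round infection of TZM-bl cells (HeLa clone expressing CD4 and CCR5, HIV-1 LTR-driven firefly luciferase) with HIV-1 at 200 TCID50 mixed with samples. Luminescence read after 48 h. IC50 is the concentration giving 50% lower RLU than virus control wells, after subtracting background RLU.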

For the next series, the species on record is Homo sapiens. Kind of series: Elimination half life in human. Type of series: ADME, organism-based. Conditions: in vivo.
Another series has as its system Liver microsomes. Nature of the series: Half life in human liver microsomes at 1 uM. Type of series: ADME, Microsome. In outline: (§1)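 Pooled human liver microsomes at 0.1 mg/mL in 0.1 M potassium phosphate pH 7.4 with 5 mM MgCl2. Compound at 1 μM final; reaction started with 1.0 mM NADPH (final) at 37 °C, duplicate incubations. Quenched with ice-cold acetonitrile at 0, 5, 15, 30, 60 min. Parent measured by LC-ESI-MS (SIM), remaining percentage relative to 0 min. t1/2 = 0.693/k from log-linear slope.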
A general note: Microsomes from liver hold many membrane-bound enzymes, among them those of drug oxidation.

Series [6] can be described thus: Metabolic stability in human liver microsomes assessed as compound remaining at 1 uM after 60 mins by HPLC-MS analysis. The class given is ADME, Microsome. The note with it: read-out: Stability. Summed up:
as §1

With `C=C(C)[C@@H]1CC[C@]2(C(=O)OCOCCOC)CC[C@]3(C)[C@H](CC[C@@H]4[C@@]5(C)CC[C@H](OC(=O)CC(C)(C)C(=O)O)C(C)(C)[C@@H]5CC[C@]43C)[C@@H]12`, the IC50 – broadly, the point on the concentration scale where inhibition reaches its midpoint – in series [1] turned out to be 0.046 µM. Also, in series [2], the outcome was inactive. The “Ratio IC50” value in [3] is listed as 2. For the same compound, the CC50 (usually the concentration that lowers cell viability or growth by half) in the series on MT4 came to 12.1 µM. For the same compound, the selectivity ratio in series [4] turned out to be 261. In series [5], the result was Active.
On to `C=C(C)[C@@H]1CC[C@]2(C(=O)O)CC[C@]3(C)[C@H](CC[C@@H]4[C@@]5(C)CC[C@H](OC(=O)CC(C)(C)C(=O)O)C(C)(C)[C@@H]5CC[C@]43C)[C@@H]12` [BEVIRIMAT], for which the IC50 in series [1] was 0.087 µM. In series [2], the outcome was inactive. For the same compound, the 50% cytotoxic concentration (CC50) with MT4 is 14.2 µM. Besides, the selectivity ratio in series [4] turned out to be 171. Moreover, the “beta t1/2” value in the series listed under Homo sapiens came out at 56.3 h.
Consider `C=C(C)[C@@H]1CC[C@]2(C(=O)N3CCC(CCCC(=O)NCCN4CCOCC4)CC3)CC[C@]3(C)[C@H](CC[C@@H]4[C@@]5(C)CC[C@H](OC(=O)CC(C)(C)C(=O)O)C(C)(C)[C@@H]5CC[C@]43C)[C@@H]12`, for which the IC50 in series [1] was 0.035 µM. Besides, the result in series [2] was inactive. Moreover, the “Ratio IC50” value in series [3] is listed as 3. Further, half-maximal cytotoxicity with MT4 (CC50) was put at 10 µM. Further, the selectivity ratio in series [4] amounted to 286.
For `C=C(C)[C@@H]1CC[C@]2(C(=O)N3CCN(CCCC(=O)O)CC3)CC[C@]3(C)[C@H](CC[C@@H]4[C@@]5(C)CC[C@H](OC(=O)CC(C)(C)C(=O)O)C(C)(C)[C@@H]5CC[C@]43C)[C@@H]12`, in that order: 0.011 µM, “inactive”, 7.9, 13 µM and 1180.
Take `C=C(C)[C@@H]1CC[C@]2(C(=O)OCCC)CC[C@]3(C)[C@H](CC[C@@H]4[C@@]5(C)CC[C@H](OC(=O)CC(C)(C)C(=O)O)C(C)(C)[C@@H]5CC[C@]43C)[C@@H]12`: the IC50 in series [1] is 0.088 µM. Moreover, the result in series [2] was inactive. For the same compound, in the series with MT4, the cytotoxic concentration (CC50) amounted to 10.4 µM. In series [4], the selectivity ratio came to 118. The outcome in series [5] was Active.
As to `C=C(C)[C@@H]1CC[C@]2(C(=O)N3CCC(CCCC(=O)NCCCN4CCOCC4)CC3)CC[C@]3(C)[C@H](CC[C@@H]4[C@@]5(C)CC[C@H](OC(=O)CC(C)(C)C(=O)O)C(C)(C)[C@@H]5CC[C@]43C)[C@@H]12`, the IC50 in series [1] is 0.031 µM. In addition, in series [2], the result was inactive. Further, the “Ratio IC50” value in series [3] is listed as 3. The compound further returned a CC50 in the series with MT4 of 10 µM. The selectivity ratio in series [4] came to 321.
Regarding `C=C(C)[C@@H]1CC[C@]2(C(=O)OCCCCCC)CC[C@]3(C)[C@H](CC[C@@H]4[C@@]5(C)CC[C@H](OC(=O)CC(C)(C)C(=O)O)C(C)(C)[C@@H]5CC[C@]43C)[C@@H]12`, the IC50 in [1] came out at 1.8 µM. The result in series [2] was inactive. The compound also had a 50% cytotoxic concentration (CC50) with MT4 of 14.8 µM. Moreover, in [4], the selectivity ratio amounted to 8.3. The result in series [5] was Active.
In the case of `C=C(C)[C@@H]1CC[C@]2(C(=O)N3CCN(CCCCC(=O)O)CC3)CC[C@]3(C)[C@H](CC[C@@H]4[C@@]5(C)CC[C@H](OC(=O)CC(C)(C)C(=O)O)C(C)(C)[C@@H]5CC[C@]43C)[C@@H]12`, the IC50 in [1] worked out at 0.0059 µM. In series [2], the outcome was inactive. Further, the t1/2 in the series with Liver microsomes was 5.45 h. In addition, in series [3], the “Ratio IC50” value is reported as 15. The CC50 with MT4 turned out to be 13.2 µM. Further, the selectivity ratio in series [4] is 2240. The remaining at 1 h, 1 µM in series [6] was 86.2%. In addition, the result in [5] was Active.
Consider `C=C(C)[C@@H]1CC[C@]2(C(=O)OCCCCCC(=O)OCC)CC[C@]3(C)[C@H](CC[C@@H]4[C@@]5(C)CC[C@H](OC(=O)CC(C)(C)C(=O)O)C(C)(C)[C@@H]5CC[C@]43C)[C@@H]12`, for which the IC50 in series [1] is 0.056 µM. In addition, the outcome in series [2] was inactive. For the same compound, the CC50 in the series on MT4 was found to be 8.6 µM. In [4], the selectivity ratio was 154. The result in [5] was Active.
